Compounds with a hit are over-represented: about 4% of the library has one in this group of screens.
MT stabilize HCS = stabilizes microtubules in HeLa cells. HeLa tubulin immunostaining HCS, 24 h; share of cells brighter than vehicle mean+2SD. % tubulin-high responders, % at 10 µM. 0.83% of 200,000 active. AID 2205;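 active = plate Z-score above 3 for both tubulin-high and condensed-nucleus cell shares, with cell loss under 80%, at 10 µM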;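 note: anti alpha tubulin signal scored within the nucleus-defined area of each cell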
Cl transport mod = modulators of human KCC2 chloride dependent transport. Q9H2X9. KCC2 cells, thallium flux FluoZin-2 fluorescence. B-score of Tl+ flux slope (higher = more flux/activation; lower = inhibition) at 10 µM. 2.2% of 190,000 active. AID 1456;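 active = thallium flux slope and its plate-corrected score both differing from the plate sample mean at a set confidence after two filtering rounds, in either direction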;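 note: slope of fluorescence scaled to starting intensity during 10 to 20 s after thallium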
Target sequence (Q9H2X9 whole entry, looked up): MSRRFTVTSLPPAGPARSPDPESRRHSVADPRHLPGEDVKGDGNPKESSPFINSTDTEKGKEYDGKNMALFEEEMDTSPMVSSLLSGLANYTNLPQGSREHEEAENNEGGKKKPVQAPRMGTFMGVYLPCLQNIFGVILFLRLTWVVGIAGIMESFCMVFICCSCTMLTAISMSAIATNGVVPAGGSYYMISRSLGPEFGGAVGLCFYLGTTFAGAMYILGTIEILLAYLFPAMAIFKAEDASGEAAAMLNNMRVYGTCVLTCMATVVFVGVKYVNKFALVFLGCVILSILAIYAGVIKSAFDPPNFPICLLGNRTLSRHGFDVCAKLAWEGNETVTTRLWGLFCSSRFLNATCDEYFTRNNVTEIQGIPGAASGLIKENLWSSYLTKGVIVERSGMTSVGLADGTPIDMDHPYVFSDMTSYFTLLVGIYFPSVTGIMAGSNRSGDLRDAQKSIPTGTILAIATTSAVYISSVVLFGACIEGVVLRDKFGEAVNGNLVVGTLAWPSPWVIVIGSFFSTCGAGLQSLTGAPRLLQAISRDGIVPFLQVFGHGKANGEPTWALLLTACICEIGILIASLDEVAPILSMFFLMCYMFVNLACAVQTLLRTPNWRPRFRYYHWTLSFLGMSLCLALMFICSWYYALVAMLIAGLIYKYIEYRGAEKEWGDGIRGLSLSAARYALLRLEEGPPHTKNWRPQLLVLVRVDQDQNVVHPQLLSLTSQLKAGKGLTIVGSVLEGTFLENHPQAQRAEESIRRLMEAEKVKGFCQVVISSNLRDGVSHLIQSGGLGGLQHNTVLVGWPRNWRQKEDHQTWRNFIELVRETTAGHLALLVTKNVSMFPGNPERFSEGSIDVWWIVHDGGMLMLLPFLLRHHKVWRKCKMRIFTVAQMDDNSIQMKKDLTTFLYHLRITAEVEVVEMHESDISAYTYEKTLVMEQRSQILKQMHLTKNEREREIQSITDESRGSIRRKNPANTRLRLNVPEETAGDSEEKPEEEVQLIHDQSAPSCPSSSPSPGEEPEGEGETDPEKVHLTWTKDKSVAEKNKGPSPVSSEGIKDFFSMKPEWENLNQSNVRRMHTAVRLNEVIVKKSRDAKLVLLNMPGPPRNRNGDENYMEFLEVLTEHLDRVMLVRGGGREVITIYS
bCat nuc transl = modulators of beta-catenin nuclear translocation; HeLa beta-catenin nuclear translocation, immunofluorescence imaging; nuclear translocation activity, % at 5 µM; 0.3% of 190,000 active;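 active = nuclear translocation activity above 50% at 5 µM, with a well cell count of 50 or more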;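 note: per-cell ratio of nuclear to cytoplasmic median beta-catenin stain intensity; plate controls were DMSO negative control for no effect and GSK-3 inhibitor IX positive control for full effect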
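Test system: human HeLa cells, native beta-catenin. Compound dosing: 5 µM primary single dose, 0.1% DMSO, 0.02–20 µM confirmation series. Incubation: compound exposure 24 h at 37°C. Detection: beta-catenin immunostaining with DAPI counterstain, 20x imaging, 6 fields/well. Read-out basis: Nuclear/cytoplasmic beta-catenin signal ratio, % activation.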
Pf gametocyte = P. falciparum stage V gametocyte viability inhibition; P. falciparum stage V gametocytes, ATP luminescence, 24 h; 0.065% of 150,000 active; AID 743093; inhibition, % at 10.9 µM;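 active = inhibition above the mean plus 3 SD of compounds within the control limits, set per campaign, cut at about 38% in these data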;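 note: 0% = DMSO wells and 100% = medium only without gametocytes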
WT yeast gro inh = growth inhibition of WT yeast, mitochondrial fusion screen; mitochondrial fusion phenotypic screen, WT strain; inhibition, % at 10 µM; 2.1% of 190,000 active; AID 1362; in the data active = inhibition above about 58%; tested in S. cerevisiae
Active calls of the source: *; . = not tested or not shown.

SMILES	MT stabilize HCS	Cl transport mod	bCat nuc transl	Pf gametocyte	WT yeast gro inh
CCOc1ccc(-c2nc(C#N)c(N3CCOCC3)o2)cc1	4.4	.	-2.5	.	-8.1
C/C(=N\NC(=O)c1csc(C)c1C)c1ccc(Cl)s1	2.7	22.2*	-4.4	.	10.0
CC(C)(C)CN1CCNC(=O)C1CC(=O)N1CCN(c2ccccc2)CC1 (stereo unspecified)	.	-0.765	0.2	4.9	.
COc1ccc(NC(=O)O/N=C/c2ccncc2)cc1	2.1	1.63	-1.3	33.2	4.9
O=C(CNCc1ccc(F)cc1)Nc1ccccc1[N+](=O)[O-]	1.8	-3.64	0.4	-22.5	-2.0
O=C(Nc1ccccc1Oc1ccccc1)c1cc([N+](=O)[O-])ccc1Cl	7.1	-0.0384	0.5	.	75.7*
O=C(c1ccc(CS(=O)(=O)c2c(Cl)cccc2Cl)o1)N1CCCC1	1.9	-3.31	.	.	-1.0
CC1CC(C)CN(c2ncc3c(n2)CC(c2ccccc2)CC3=O)C1 (stereo unspecified)	2.7	.	-0.8	.	71.5*
CCOC(=O)C1CCN(C(=O)N(CC)CC)CC1	1.5	-0.058	0.3	20.4	1.6
Cc1ccc2c(c1)cc(CN(Cc1cccs1)C(=O)c1ccco1)c1nnnn12	1.6	.	-1.9	.	53.3
O/N=C(/CCc1ccccc1)c1ccc2c(c1)OCCO2	5.1	0.903	0.0	-0.7	11.3
O=c1[nH]cnc2c1c(-c1ccccc1)cn2-c1ccc(Br)cc1	2.1	1.76	-0.1	8.7	70.9*
CCCCCC(=O)NC(=S)Nc1ccc2oc(=O)ccc2c1	4.3	-0.0495	-1.8	-20.3	26.6
Clc1ccc(C2=Nn3c(nnc3-c3n[nH]c4c3CCC4)SC2)cc1Cl	19.0*	-1.1	-1.1	12.3	11.9
Oc1c(Cl)cc(Cl)cc1Sc1cc(Cl)cc(Cl)c1O	6.8	37.1*	.	.	97.7
S=c1[nH]nc(-c2ccc(Br)o2)n1Cc1ccccc1	2.3	3.39*	2.7	.	0.7
CCN1CC(CN(C)Cc2nc(-c3ccc(C(F)(F)F)cc3)no2)CC1=O (stereo unspecified)	1.7	-0.576	57.4*	-22.1	5.1
O=C(/C=C\c1ccco1)Nc1cc([N+](=O)[O-])ccc1F	3.6	0.192	55.9*	-3.7	-14.2
CN(C)C(CNS(=O)(=O)c1ccc(Cl)cc1)c1cccnc1 (stereo unspecified)	2.7	-0.0803	2.0	.	-6.0
Cc1cc(C(=O)Nc2sc3c(c2C#N)CCCC3)no1	18.1*	3.68*	-1.4	.	5.8
C=CCNC(=S)N1CCN(c2ccccc2Cl)CC1	.	-1	-0.3	.	.
Cc1ccc2oc(-c3cccc(NC(=S)NC(=O)c4cccs4)c3)nc2c1	5.8	7.75*	2.2	-3.2	17.0
Cc1ccc(S(=O)(=O)Cc2ccc(C(=O)N3CCN(c4ccc(F)cc4)CC3)o2)cc1	23.6*	-0.807	.	.	26.1
CCOc1ccc(S(=O)(=O)Oc2ccc3ccccc3c2)cc1	16.7*	0.0838	1.2	.	39.6
O=C(/C=C/c1cccc(Br)c1)N1CCN(c2cccc(C(F)(F)F)c2)CC1	1.4	-0.179	-2.2	-10.8	67.0*
SMILES	MT stabilize HCS	Cl transport mod	bCat nuc transl	Pf gametocyte	WT yeast gro inh
O=C(CCl)Nc1ccccc1Sc1ccc(Cl)cc1	1.8	1.45	-3.9	4.9	31.2
O=C(COc1ccc(Br)cc1)N/N=C1/SCC(=O)N1Cc1ccccc1	4.2	-2.45	-1.2	-0.7	8.6
CCC(C)(C(=O)NC1CCCC1)N(C(=O)CNC(=O)c1ccccc1)c1c(C)n(C)n(-c2ccccc2)c1=O (stereo unspecified)	2.2	2	.	-9.3	8.4
O=C(NCc1ccccc1)c1cccc(COc2ccc(Cl)cc2)c1	2.7	-0.132	0.0	.	49.5
Cc1ccc(S(=O)(=O)Nc2ccccc2C(=O)Nc2nc(-c3ccc(F)cc3)cs2)cc1	5.8	0.721	-0.9	3.0	73.9*
CCc1ccc(NC(=O)COc2ccc(F)cc2C(=O)c2cnn(-c3ccccc3)c2)cc1	20.2*	0.101	-0.2	-5.5	-0.6
COc1c(/C=N/NC(=O)c2ccncc2)c(CCN(C)C(C)=O)cc2c1OCO2	.	-1.98	-0.3	-15.7	.
Cc1ccc(N2CCN(CCc3nc4cc(NC(=O)c5ccco5)ccc4n3C)CC2)cc1	6.0	-1.76	-0.3	-0.4	1.8
Cc1cc(Cl)ccc1OCC(=O)N/N=C1\CC2C=CCC12 (stereo unspecified)	6.6	-1	-1.9	18.6	6.5
COc1ccccc1C(C)NC(=O)c1ccc(C)o1 (stereo unspecified)	43.7*	-1.22	.	-10.3	-16.7
Cc1c(Cl)cccc1NC(=O)C(=O)NNC(=O)c1ccccc1F	1.8	88.5*	-2.4	11.7	18.7
O=C(NC(=S)Nc1ccccn1)c1cc(-c2ccccc2)nc2ccccc12	2.1	21.9*	1.5	-14.2	30.1
CN1/C(=C\C(=O)Nc2ccc(F)cc2)C(C)(C)c2ccccc21	3.2	-0.184	-1.1	-24.6	73.9*
O=C(COC(=O)Cc1ccc(F)cc1)NCc1ccco1	3.8	-0.356	-0.7	49.2*	-11.5
NS(=O)(=O)c1cc2c(cc1C(F)(F)F)NC(Cc1ccccc1)NS2(=O)=O (stereo unspecified)	2.6	-0.398	-3.3	.	6.8
Cc1ccc(OCC(=O)Nc2ccccc2N2CCCC2)c(C)c1	1.5	-0.442	0.1	7.4	65.5*
O=[N+]([O-])c1ccc(Oc2cccc3cccnc23)c([N+](=O)[O-])c1	7.2	-0.285	3.2	.	62.6*
CCC(=O)Oc1ccc(NC(=O)c2ccco2)cc1	1.5	0.244	0.4	23.9	-11.8
C#CCOCCOCCOCCNc1nc(N2CCN(C(=O)[C@H](Cc3ccc(O)cc3)n3cc(CCO)nn3)CC2)nc(N2CCN(C(=O)[C@H](Cc3ccc(O)cc3)n3cc(CCO)nn3)CC2)n1	3.8	0.876	.	.	-6.2
CCOc1cccc(-c2nnc3n2N=C(c2cc(OC)ccc2OC)CS3)c1	29.0*	-2.2	1.5	13.6	27.1
N#Cc1ccc(/C=N/NC(=O)c2cc(-c3cccs3)nc3ccccc23)cc1	16.7*	0.644	116.5*	.	-12.7
O=C(COC(=O)CC(c1ccccc1)c1ccccc1)NCc1ccc(Cl)cc1	3.7	-0.0371	.	-3.0	63.4*
COc1cc(S(=O)(=O)n2c(C)nc3ccccc32)ccc1F	28.0*	2.07	.	-6.1	-23.5
COc1ccc(-n2c(=O)c3c(C)c(C)sc3n(Cc3ccc(F)cc3)c2=O)c(OC)c1	2.3	-0.247	-0.7	-15.0	25.6
COc1ccc(CN(C)C2c3ccccc3-c3ccccc32)cc1	8.6	0.606	-0.3	.	69.2*
SMILES	MT stabilize HCS	Cl transport mod	bCat nuc transl	Pf gametocyte	WT yeast gro inh
Cc1ccc(-c2cc(C(=O)Nc3ccccn3)c3ccccc3n2)o1	2.8	-0.294	-4.4	-17.3	23.6
N#Cc1ccc(NC(=O)Nc2ccc(Cl)cc2)cc1	6.5	-1	0.1	-16.3	63.1*
C=CCNC(=S)N(C1CCCCC1)C1CCCCC1	1.8	-0.848	1.9	-13.3	72.0*
COc1ccc(-n2cc(C(=O)c3cc(Cl)ccc3O)cc(C#N)c2=O)cc1	2.6	-0.0259	-0.9	9.7	44.4
Cc1ccc(C(=O)Nc2nc(-c3cccnc3)cs2)o1	3.2	0.75	2.6	.	-13.1
Cn1c(=O)c(S(=O)C2CCCCC2)c(O)c2ccccc21 (stereo unspecified)	.	.	.	-0.8	.

Source: PubChem
